19 molecules from ChEMBL document CHEMBL5096188, “Quinolinonyl Non-Diketo Acid Derivatives as Inhibitors of HIV-1 Ribonuclease H and Polymerase Functions of Reverse Transcriptase” (J Med Chem, 2021) can be followed below.

The structures appear in SMILES notation. The source made the active and inactive calls. No cut-off for these calls is given here.

As usually defined, the IC50 is the concentration at which inhibition is half-maximal.

The first data set deals with T1, Human immunodeficiency virus type 1 reverse transcriptase (Human immunodeficiency virus 1, UniProt Q72547). As to the kind of experiment: Inhibition of HIV-1 reverse transcriptase associated RNA-dependent DNA polymerase activity using poly(A)-oligo(dT) as template/primer incubated for 30 mins by multilabel counter plate reader analysis.
Conditions: not given
For `O=C(/C=C/c1ccc2c(c1)c(=O)c(C(=O)O)cn2Cc1ccc(F)cc1)c1ccccc1`, the IC50 was above 100 µM.

The target in another data set is T1, Human immunodeficiency virus type 1 reverse transcriptase. The data set is described as follows: Inhibition of recombinant His-tagged wild-type HIV-1 group M subtype B BH10 reverse transcriptase-associated RNase H activity harboring p66/p51 hetrodimer expressed in Escherichia coli M15 using GTTTTCTTTTCCCCCCTGAC-30 fluorescein/50-CAAAAGAAAAGGGGGGACUG-30 Dabcyl RNA/DNA template-primer as substrate incubated for 1 hr by multilabel counter plate reader analysis.
Conditions: not given
The procedure, abridged:
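His-tagged p66/p51 RT was expressed in E. coli M15, with mutations placed in p66 by site-directed mutagenesis. The mix held 50 mM Tris HCl pH 7.8, 6 mM MgCl2, 1 mM DTT, 80 mM KCl, 250 nM fluorescein/Dabcyl RNA/DNA hybrid and serial compound dilutions, with no preincubation. Reactions were started with enzyme (wt, R448A, K451A 20 ng; K540A 40 ng; N474A 500 ng), run 1 h at 37 °C and read at 490/528 nm. Duplicates were repeated at least twice; IC50 is mean ± SD.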
In the case of `CCOC(=O)c1cn(Cc2ccc(F)cc2)c2ccc(OCCCN(C)C)cc2c1=O`, the IC50 was above 100 µM. Consider `CCOC(=O)c1cn(Cc2ccc(F)cc2)c2ccc(O)cc2c1=O`, for which the IC50 is above 100 µM. On to `CCOC(=O)c1cn(Cc2ccc(F)cc2)c2ccc(C#N)cc2c1=O`, for which the IC50 is above 100 µM. On the same count and under the same terms, for `COc1ccc2c(c1)c(=O)c(C(=O)O)cn2Cc1ccc(F)cc1` the value was above 100 µM; for `CCOC(=O)c1cn(Cc2ccc(F)cc2)c2ccc(OC)cc2c1=O`, above 100 µM. Regarding `N#Cc1ccc2c(c1)c(=O)c(C(=O)O)cn2Cc1ccc(F)cc1`, the IC50 was above 100 µM. As to `O=C(O)c1cn(Cc2ccc(F)cc2)c2ccc(C(F)(F)F)cc2c1=O`, the IC50 is above 100 µM. Still for that read-out and setting: to `CCOC(=O)c1cn(Cc2ccc(F)cc2)c2ccc(S(C)(=O)=O)cc2c1=O` belongs above 100 µM; to `O=C(O)c1cn(Cc2ccc(F)cc2)c2ccccc2c1=O`, above 100 µM; to `CCOC(=O)c1cn(Cc2ccc(F)cc2)c2ccc(OCc3ccc(-c4ccccc4)cc3)cc2c1=O`, above 100 µM.

Tested on in another data set: not listed separately
The data set is described as follows: Selectivity index, ratio of CC50 for cytotoxicity against human HeLa-CD4-LTR-beta-gal cells to EC50 for antiviral activity against HIV 1 infected in human HeLa-CD4-LTR-beta-gal cells. The class given is toxicity, cell-based. The settings on record: read-out: Ratio CC50/EC50. Put shortly: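 Selectivity index is CC50/EC50. Both values come from HeLa-CD4-LTR-β-gal cells at 24 h. EC50 is from β-galactosidase readout after infection with in-house HIV-1 (H9-laï coculture). CC50 is from the CellTiter 96 AQueous One proliferation assay.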
Consider `CCOC(=O)/C=C/C(=O)/C=C/c1cccn1Cc1ccccc1Cl`, for which the selectivity ratio is above 13.7.

For another data set, the target named is Human immunodeficiency virus type 1 integrase (Human immunodeficiency virus 1, UniProt Q7ZJM1). As to the kind of experiment: Inhibition of recombinant His-tagged HIV-1 NL4-3 integrase expressed in Escherichia coli BL21 pLys using GTGTGGAAAATCTCTAGCA/ACTGCTAGAGATTTTCCACAC as DNA substrate incubated for 2 hrs by densitometric analysis.
Human immunodeficiency virus type 1 integrase, sequence (Q7ZJM1 whole entry): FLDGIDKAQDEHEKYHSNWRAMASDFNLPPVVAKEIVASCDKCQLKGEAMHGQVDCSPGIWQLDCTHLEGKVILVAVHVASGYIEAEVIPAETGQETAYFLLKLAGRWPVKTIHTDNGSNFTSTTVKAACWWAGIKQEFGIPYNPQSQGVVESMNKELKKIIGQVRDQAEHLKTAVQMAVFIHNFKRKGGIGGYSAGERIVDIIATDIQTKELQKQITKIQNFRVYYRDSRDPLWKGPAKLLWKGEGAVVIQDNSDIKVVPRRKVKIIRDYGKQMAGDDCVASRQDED
Conditions: not given
As for `O=C(O)c1cn(Cc2ccc(F)cc2)c2ccc(OCc3cccc(Cl)c3Cl)cc2c1=O`, the IC50 was above 100 µM. With `CCOC(=O)/C=C/C(=O)/C=C/c1cccn1Cc1ccccc1Cl`, the concentration for half-maximal inhibition (IC50) is above 100 µM. Same read-out and setting: for `O=C(O)c1cn(Cc2ccc(F)cc2)c2ccc(OCc3ccc(-c4ccccc4)cc3)cc2c1=O` the value was above 250 µM; for `CC(=O)c1ccc2c(c1)c(=O)c(C(=O)O)cn2Cc1ccc(F)cc1`, above 100 µM; for `CCOC(=O)c1cn(Cc2ccc(F)cc2)c2ccc(C(C)=O)cc2c1=O`, above 100 µM. On the same count and under the same terms, to `O=C(O)c1cn(Cc2ccc(F)cc2)c2ccc(OCc3cccc4ccccc34)cc2c1=O` belongs above 100 µM. For `O=C(O)c1cn(Cc2ccc(F)cc2)c2ccc(OCc3ccc4c(c3)OCO4)cc2c1=O`, the IC50 was above 100 µM.

Tested on in the next data set: not listed separately
As to the kind of experiment: Metal chelating activity assessed as Mg2+-compound complex formation at 3.8 x 10^-5M by UV-visible spectrophotometric titration analysis. The settings on record: dose 3.8 10^-5M. Put shortly: (§1)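 Compound in absolute ethanol, titrated with MgCl2 stock solutions (4 10–5 to 0.2 M, diluted in ethanol). UV–vis spectra were recorded from 230 to 370 or 600 nm against ethanol in a 1 cm quartz cuvette, in triplicate. Stoichiometry was found by Job's method using equimolar metal/ligand mixtures. ΔA was plotted against ligand mole fraction, and the maximum was located by linear regression.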
In the case of `O=C(O)c1cn(Cc2ccc(F)cc2)c2ccc(OCc3cccc4ccccc34)cc2c1=O`, the result was Active.

Tested on in the next data set: not listed separately
As to the kind of experiment: Metal chelating activity assessed as Mg2+-compound complex formation at 4.1 x 10^-5 M by UV-visible spectrophotometric titration analysis. Particulars: dose 4.1 10^-5M. Put shortly: as §1
For the molecule `CCOC(=O)c1cn(Cc2ccc(F)cc2)c2ccc(OCc3cccc4ccccc34)cc2c1=O`, the result was Active.
